This note sets out measurements from ChEMBL document CHEMBL4325827, “Bifidenone: Structure-Activity Relationship and Advanced Preclinical Candidate” (J Med Chem, 2018).

For one data set, the system named is M14. The data set can be described thus: Antiproliferative activity against human M14 cells after 72 hrs by CellTiter 96 aqueous nonradioactive cell proliferation assay. It is filed as functional, cell-based. Particulars: M14, 72 h. The method, boiled down:
(§1)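 Antiproliferation in cultured tumour cells, at least 3 replicate wells per concentration per experiment. NCI-H460 came from ATCC. M14, NCI/ADR-RES, OVCAR-4, HCT-15, ACHN and SF-295 came from the National Cancer Institute. IC50 reported from single experiments where no SD is given.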

The subject of a further data set is NCI-H460. The data set can be described thus: Antiproliferative activity against human NCI-H460 cells after 72 hrs by CellTiter 96 aqueous nonradioactive cell proliferation assay. It is filed as functional, cell-based. Particulars: NCI-H460, 72 h. In a few lines: as §1
Data set [1] concerns SF-295. Kind of data set: Antiproliferative activity against taxane-resistant human SF295 cells after 72 hrs by CellTiter 96 aqueous nonradioactive cell proliferation assay. It is filed as functional, cell-based. Particulars: SF-295, 72 h. The method, boiled down: as §1
The next data set deals with OVCAR-4. The data set can be described thus: Potency index, ratio of paclitaxel IC50 to compound IC50 for taxane-resistant human OVCAR4 cells after 72 hrs by CellTiter 96 aqueous nonradioactive cell proliferation assay. The class given is functional.
In the next data set the test system is HCT-15. Kind of data set: Potency index, ratio of paclitaxel IC50 to compound IC50 for taxane-resistant human HCT15 cells after 72 hrs by CellTiter 96 aqueous nonradioactive cell proliferation assay. It is filed as functional.
Data set [2] has as its system SF-295. The data set can be described thus: Potency index, ratio of paclitaxel IC50 to compound IC50 for taxane-resistant human SF295 cells after 72 hrs by CellTiter 96 aqueous nonradioactive cell proliferation assay. The class given is functional.
Data set [3] in a line: Toxicity in Crl:NU(NCr)-Foxn1 nu mouse xenografted with human NCI-H460 cells assessed as mortality at 40 mg/kg, ip qd administered for 3 consecutive days followed by 2 days of rest for 3 cycles. The class given is organism-based. Particulars: in vivo, 48 h. In a few lines:
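Female athymic nude mice bearing subcutaneous xenografts started from cultured human tumor cells. Mice were split into vehicle and treatment groups once tumors reached about 75-200 mm3. Dosing was ip at 5-10 mL/kg in 22% ethanol, 38% PEG400, 40% 20 mM Na citrate pH 5.0. Deaths per group were recorded alongside maximum mean bodyweight loss.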

The nature of data set [4]: Toxicity in Crl:NU(NCr)-Foxn1 nu mouse xenografted with human […] cells assessed as maximum body weight loss at 50 mg/kg, ip qd administered for 3 consecutive days followed by 2 days of rest for 3 cycles measured after 7 days post dose relative to control. The class given is organism-based. Particulars: in vivo, 168 h. In a few lines:
(§2)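 Female athymic nude mice bearing subcutaneous xenografts, started from cultured cells (NCI-H460, Calu-6, NCI-H69, LOX-IMVI) or from serially passaged tumour fragments (NCI-H522). Mice were grouped into vehicle and treatment arms at tumour volumes of about 75-200 mm3. Dosing was ip at 5-10 mL/kg in 22% ethanol, 38% PEG400, 40% 20 mM Na citrate pH 5.0. Caliper volumes were taken as (length × width2)/2. Treated and control delta weights were median tumour weight minus staging-day median.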

A short description of data set [5]: Toxicity in Crl:NU(NCr)-Foxn1 nu mouse xenografted with human NCI-H69 cells assessed as maximum body weight loss at 60 mg/kg, ip dosed on day 1 followed by 4 days rest and subsequently dosed at 60 mg/kg, ip qd administered for 3 consecutive days followed by 2 days of rest for 2 cycles measured after 3 days post dose relative to control. Particulars: in vivo, 72 h. It is filed as organism-based. In a few lines:
as §2

For the next data set, the system named is NCI-H522. Kind of data set: Antitumor activity against human NCI-H522 cells xenografted in Crl:NU(NCr)-Foxn1 nu mouse assessed as tumor growth inhibition at 60 mg/kg, ip qd administered for 3 consecutive days followed by 2 days of rest for 3 cycles relative to control. It is filed as functional. Particulars: 48 h, read-out: TGI. The method, boiled down:
as §2

The subject of a further data set is Calu-6. Kind of data set: Antitumor activity against human Calu6 cells xenografted in Crl:NU(NCr)-Foxn1 nu mouse assessed as tumor growth inhibition at 50 mg/kg, ip qd administered for 3 consecutive days followed by 2 days of rest for 4 cycles relative to control. It is filed as functional. Particulars: Calu-6, ip, 48 h, read-out: TGI. In a few lines: as §2

Each structure is given as a SMILES string.

For the compound `C=CC[C@H]1C[C@]2([C@H](C)Cc3cc(O)c(OC)cc3F)OCOC2=CC1=O`, the IC50 in the data set with M14 stood at 17 nM; with NCI-H460, 15 nM; in the data set with SF-295 [1], 9.6 nM. Moreover, the figures for the “Ratio IC50” value in the data set on OVCAR-4, in the data set with HCT-15 and with SF-295 [2] were greater than 75, 14 and 6, respectively. In addition, the Activity result in data set [3] is “Toxic”; in data set [4] it was 8%; in data set [5], 6%. For the same compound, the inhibition in vivo at 60 mg/kg in the data set on NCI-H522 came to 82%. Also, the inhibition in vivo at 50 mg/kg in the data set with Calu-6 was 76%.
